The record followed here is ChEMBL document CHEMBL1153716, “Constrained peptidomimetics reveal detailed geometric requirements of covalent prolyl oligopeptidase inhibitors” (J Med Chem, 2009).

Active and inactive are the calls of the source. The rule behind the calls is not given here.

For assay [1], the target named is T1, Prolyl endopeptidase (Homo sapiens) (UniProt P48147).
T1 sequence (whole entry): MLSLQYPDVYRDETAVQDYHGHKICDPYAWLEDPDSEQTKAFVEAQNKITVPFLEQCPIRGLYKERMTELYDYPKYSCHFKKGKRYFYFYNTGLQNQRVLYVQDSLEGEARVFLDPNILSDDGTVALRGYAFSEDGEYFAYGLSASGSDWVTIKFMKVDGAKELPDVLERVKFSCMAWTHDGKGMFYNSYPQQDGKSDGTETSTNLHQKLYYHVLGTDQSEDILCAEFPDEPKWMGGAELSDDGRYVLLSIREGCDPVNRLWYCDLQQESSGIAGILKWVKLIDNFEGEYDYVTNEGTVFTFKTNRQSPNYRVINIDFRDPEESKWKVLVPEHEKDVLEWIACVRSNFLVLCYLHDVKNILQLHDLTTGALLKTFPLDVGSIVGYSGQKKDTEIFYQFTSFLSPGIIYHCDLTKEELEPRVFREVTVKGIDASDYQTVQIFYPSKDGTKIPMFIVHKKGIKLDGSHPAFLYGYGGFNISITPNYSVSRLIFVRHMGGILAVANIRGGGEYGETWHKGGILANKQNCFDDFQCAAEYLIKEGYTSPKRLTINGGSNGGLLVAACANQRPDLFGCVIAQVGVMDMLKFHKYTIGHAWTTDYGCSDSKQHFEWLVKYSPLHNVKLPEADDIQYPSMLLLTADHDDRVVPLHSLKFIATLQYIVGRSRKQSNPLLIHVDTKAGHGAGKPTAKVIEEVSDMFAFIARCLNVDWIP
The experiment in a line: Inhibition of prolyl oligopeptidase in intact human fibroblasts assessed as blockade of Z-Gly-Pro-AMC substrate hydrolysis at 100 uM by fluorimetric assay. The method, boiled down:
(§1)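 Intact confluent human glioblastoma (LN18, LN229, LNZ308), brain endothelial HCEC, or lung PO03 and skin PG98/5 fibroblast monolayers in PBS (pH 7.2-7.4), cells grown beforehand in DMEM with 10% FCS. Compound was diluted from methanol stock into water and preincubated 5-10 min at room temperature. Z-Gly-Pro-AMC was then added and read fluorimetrically. Duplicate wells.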

Assay [2] has as its target T1, Prolyl endopeptidase (Homo sapiens). The assay can be described thus: Inhibition of prolyl oligopeptidase in human astrocyte derived cell extracts assessed as blockade of Z-Gly-Pro-AMC substrate hydrolysis at 100 uM by fluorimetric assay. The method, boiled down:
(§2)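 Confluent human glioblastoma (LN18, LN229, LNZ308), brain endothelial HCEC, or lung PO03 and skin PG98/5 fibroblasts extracted in PBS with 0.1% Triton X-100. Compound was diluted from methanol stock into water and preincubated 5-10 min at room temperature. Z-Gly-Pro-AMC was then added and read by fluorescence. Duplicate wells.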

For assay [3] the target is unchanged. The experiment in a line: Inhibition of prolyl oligopeptidase in human brain derived endothelial cell extracts assessed as blockade of Z-Gly-Pro-AMC substrate hydrolysis at 100 uM by fluorimetric assay. The format is cell-free. The gist of the method:
as §2

For assay [4], the target named is Dipeptidyl peptidase 4 (Homo sapiens) (UniProt P27487). The experiment in a line: Inhibition of DPP4 in intact human astrocyte derived cells assessed as blockade of Gly-Pro-AMC substrate hydrolysis at 100 uM by fluorimetric assay. The method, boiled down: (§3)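 Confluent intact human glioblastoma (LN18, LN229, LNZ308), brain endothelial HCEC, or lung PO03 and skin PG98/5 fibroblast monolayers kept in PBS (pH 7.2-7.4) without detergent. Compound was diluted from methanol stock into water and preincubated 5-10 min at room temperature. Gly-Pro-AMC was then added and hydrolysis read by fluorescence. Duplicate wells.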

The target is the same in assay [5]. The experiment in a line: Inhibition of DPP4 in human fibroblast extracts assessed as blockade of Gly-Pro-AMC substrate hydrolysis at 100 uM by fluorimetric assay. The method, boiled down:
(§4)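 Confluent human cells (glioblastoma LN18, LN229, LNZ308; brain endothelial HCEC; lung PO03 or skin PG98/5 fibroblasts) grown in DMEM with 4.5 g/L glucose and 10% FCS, then lysed in PBS (pH 7.2-7.4) containing 0.1% Triton X-100. Compound was diluted from methanol stock into water and preincubated 5-10 min at room temperature. Gly-Pro-AMC was then added. Duplicate wells.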

In assay [6] the target is T1, Prolyl endopeptidase (Homo sapiens). The assay can be described thus: Inhibition of prolyl oligopeptidase in human fibroblast extracts assessed as blockade of Z-Gly-Pro-AMC substrate hydrolysis at 100 uM by fluorimetric assay. The method, boiled down:
as §2

Assay [7] addresses Dipeptidyl peptidase 4 (Homo sapiens) (UniProt P27487). The assay can be described thus: Inhibition of DPP4 in intact human fibroblasts assessed as blockade of Gly-Pro-AMC substrate hydrolysis at 100 uM by fluorimetric assay. The method, boiled down: as §3
Assay [8] has the same target. The assay can be described thus: Inhibition of DPP4 in human brain derived endothelial cell extracts assessed as blockade of Gly-Pro-AMC substrate hydrolysis at 100 uM by fluorimetric assay. The format is cell-free. The gist of the method: as §4
The target is the same in assay [9]. The experiment in a line: Inhibition of DPP4 in human astrocyte derived cell extracts assessed as blockade of Gly-Pro-AMC substrate hydrolysis at 100 uM by fluorimetric assay. The gist of the method: as §4
The target is the same in assay [10]. The experiment in a line: Inhibition of DPP4 in intact human brain derived endothelial cells assessed as blockade of Gly-Pro-AMC substrate hydrolysis at 100 uM by fluorimetric assay. Particulars: Endothelial cell. The format is cell-based. The gist of the method: as §3
Assay [11] has as its target T1, Prolyl endopeptidase (Homo sapiens). The assay can be described thus: Inhibition of prolyl oligopeptidase in intact human astrocyte derived cells assessed as blockade of Z-Gly-Pro-AMC substrate hydrolysis at 100 uM by fluorimetric assay. The method, boiled down:
as §1

For assay [12] the target is unchanged. The experiment in a line: Inhibition of prolyl oligopeptidase in intact human brain derived endothelial cells assessed as blockade of Z-Gly-Pro-AMC substrate hydrolysis at 100 uM by fluorimetric assay. It is filed as cell-based. Particulars: Endothelial cell. The gist of the method:
as §1

Assay [13] has as its target T2, Prolyl endopeptidase (Homo sapiens, UniProt P48147).
T2 sequence (P48147 whole entry): T1 sequence (whole entry)
The experiment in a line: Inhibition of prolyl oligopeptidase in intact human LNZ308 cells assessed as blockade of Z-Gly-Pro-AMC substrate hydrolysis by fluorimetric assay. The format is cell-based.

Assay [14] has as its target T2, Prolyl endopeptidase. The assay can be described thus: Inhibition of prolyl oligopeptidase in human LN229 cell extracts assessed as blockade of Z-Gly-Pro-AMC substrate hydrolysis by fluorimetric assay.
Assay [15] concerns the target T2, Prolyl endopeptidase. The experiment in a line: Inhibition of prolyl oligopeptidase in intact human LN229 cells assessed as blockade of Z-Gly-Pro-AMC substrate hydrolysis by fluorimetric assay. It is filed as cell-based.
Assay [16] addresses T2, Prolyl endopeptidase. The experiment in a line: Inhibition of prolyl oligopeptidase in human LNZ308 cell extracts assessed as blockade of Z-Gly-Pro-AMC substrate hydrolysis by fluorimetric assay.
In assay [17] the target is T2, Prolyl endopeptidase. The assay can be described thus: Inhibition of prolyl oligopeptidase in human HCEC cell extracts assessed as blockade of Z-Gly-Pro-AMC substrate hydrolysis by fluorimetric assay. It is filed as cell-free.
In assay [18] the target is T2, Prolyl endopeptidase. The assay can be described thus: Inhibition of prolyl oligopeptidase in intact human HCEC cells assessed as blockade of Z-Gly-Pro-AMC substrate hydrolysis by fluorimetric assay. The format is cell-based.

Chain of Dipeptidyl peptidase 4 (Homo sapiens) (P27487 whole entry, looked up): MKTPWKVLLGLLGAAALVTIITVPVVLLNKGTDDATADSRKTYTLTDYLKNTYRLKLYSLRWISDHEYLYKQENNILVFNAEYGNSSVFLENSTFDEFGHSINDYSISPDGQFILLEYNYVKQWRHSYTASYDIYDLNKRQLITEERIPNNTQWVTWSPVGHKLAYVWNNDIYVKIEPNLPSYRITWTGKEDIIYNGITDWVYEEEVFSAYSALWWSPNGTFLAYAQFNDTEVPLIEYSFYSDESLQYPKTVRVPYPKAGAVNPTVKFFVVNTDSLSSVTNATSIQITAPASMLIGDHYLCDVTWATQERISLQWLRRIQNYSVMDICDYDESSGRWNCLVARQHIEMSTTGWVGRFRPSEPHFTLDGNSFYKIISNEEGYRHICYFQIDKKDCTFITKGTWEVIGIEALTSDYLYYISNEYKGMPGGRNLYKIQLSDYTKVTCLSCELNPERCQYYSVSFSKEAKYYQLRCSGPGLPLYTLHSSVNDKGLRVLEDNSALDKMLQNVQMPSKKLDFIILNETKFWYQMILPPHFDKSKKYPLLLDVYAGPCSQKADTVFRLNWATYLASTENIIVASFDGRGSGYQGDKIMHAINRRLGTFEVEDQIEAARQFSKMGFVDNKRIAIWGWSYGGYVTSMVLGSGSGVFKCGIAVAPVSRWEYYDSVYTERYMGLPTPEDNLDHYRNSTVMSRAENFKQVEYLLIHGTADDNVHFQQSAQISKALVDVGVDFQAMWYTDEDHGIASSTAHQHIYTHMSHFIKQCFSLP

In general, inhibition refers to the share of the control response that was lost under treatment. Regarding `N#CC1CCSC2CC(NC(=O)OCc3ccccc3)C(=O)N12` (racemic), the inhibition result in assay [1], in assay [2], in assay [3], in assay [4], in assay [5] and in assay [7] was “inactive” each time. The inhibition entry in assay [8], in [9], in assay [10], in [11] and in assay [12] was “inactive” throughout. Besides, the inhibition in [6] worked out at 10%.
As for `NC(=O)[C@@H]1CS[C@H]2C[C@H](NC(=O)OCc3ccccc3)C(=O)N21`, the inhibition entry in [1], in assay [2], in assay [3], in assay [4], in assay [5] and in assay [6] was “inactive” in each case. Besides, the inhibition entry in assay [7], in assay [8], in [9], in [10], in [11] and in assay [12] was “inactive” throughout.
As for `COC(=O)[C@@H]1CS[C@H]2C[C@H](NC(=O)OCc3ccccc3)C(=O)N21`, the inhibition in assay [1], in [2] and in assay [6] was 10% each time. Besides, the inhibition entry in assay [3], in assay [4], in assay [5], in [7], in assay [8] and in assay [9] was “inactive” each time. Moreover, the inhibition result in assay [10], in assay [11] and in [12] was “inactive” throughout.
Consider `COC(=O)[C@@H]1CS[C@H]2C[C@@H](NC(=O)OCc3ccccc3)C(=O)N21`, for which the inhibition in assay [1] and in [6] was 10% throughout. Moreover, the inhibition entry in assay [2], in assay [3], in assay [4], in [5], in assay [7] and in [8] was “inactive” throughout. Moreover, the inhibition entry in assay [9], in [10], in assay [11] and in assay [12] was “inactive” throughout.
With `N#C[C@H]1CS[C@@H]2C[C@H](NC(=O)OCc3ccccc3)C(=O)N12`, the inhibition entry in assay [1], in [4], in assay [5], in assay [6], in assay [7] and in assay [8] was “inactive” each time. The inhibition entry in [9], in assay [10], in assay [11] and in assay [12] was “inactive” in each case. In addition, the inhibition in assay [2] and in [3] was 10% throughout.
Broadly, the IC50 is the concentration at which inhibition is half-maximal. For `N#C[C@@H]1CS[C@H]2C[C@@H](NC(=O)OCc3ccccc3)C(=O)N12`, the inhibition entry in assay [4], in [5], in assay [7], in assay [8], in assay [9] and in assay [10] was “inactive” in each case. For the same molecule, the IC50 at Prolyl endopeptidase [13] is 2500 nM; at Prolyl endopeptidase [14] it was 500 nM; on Prolyl endopeptidase [15] it was 2000 nM; on Prolyl endopeptidase [16] it was 200 nM; at Prolyl endopeptidase [17], 700 nM; at Prolyl endopeptidase [18], 1300 nM.
Turning to `C[C@H]1O[C@H]2C[C@@H](NC(=O)OCc3ccccc3)C(=O)N2[C@@H]1C#N`, the inhibition entry in assay [1], in assay [4], in [5], in [6], in assay [7] and in assay [8] was “inactive” throughout. Further, the inhibition result in [9], in [10] and in [11] was “inactive” in each case. The inhibition in assay [2], in assay [3] and in assay [12] was 10% in each case.
For `N#C[C@@H]1CS[C@H]2CC[C@H](NC(=O)OCc3ccccc3)C(=O)N12`, the inhibition in assay [1] was over 50%; in assay [2] it was over 50%; in assay [3], over 50%; in assay [6] it was over 50%; in [11] it was over 50%; in assay [12] it was 10%. Also, the inhibition result in assay [4], in assay [5], in assay [7], in assay [8], in assay [9] and in assay [10] was “inactive” throughout.
`N#C[C@@H]1CO[C@H]2C[C@H](NC(=O)OCc3ccccc3)C(=O)N12`: the inhibition in assay [1] and in assay [6] was 10% each time. The inhibition entry in [2], in [3], in [4], in assay [5], in assay [7] and in assay [8] was “inactive” in each case. Besides, the inhibition result in [9], in [10], in [11] and in [12] was “inactive” throughout.
Consider `N#CC1CCCCN1C(=O)CNC(=O)OCc1ccccc1` (racemic), for which the inhibition entry in [1], in [4], in assay [5], in assay [7], in assay [8] and in [9] was “inactive” in each case. The inhibition result in [10] and in assay [12] was “inactive” each time. Further, the inhibition in assay [2] was over 50%; in [3], 10%; in assay [6], 10%; in assay [11], 10%.
